According to ChEMBL document CHEMBL1629697, “Endocannabinoids inhibit the growth of free-living amoebae” (Antimicrob Agents Chemother, 2010):
Calls of active or inactive are those of the source. The rule behind the calls is not given here.

Legend:
Willaertia magna [1] = assay: Antimicrobial activity against Willaertia magna c2c Maky ATCC PTA-7824 assessed as growth inhibition at 10 ug/ml after 3 days by hemocytometer relative to control; format: functional; conditions: c2c Maky ATCC PTA-7824, 72 h, read-out: INH
Procedure, shortened: (§1)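 Amoebae maintained at 30°C on E. coli lawns on nonnutrient agar, then axenic at 37°C in SCGYEM. Seeded day 0 at 2 × 10^5 cells/ml in SCGYEM with or without endocannabinoid, added in ethanol (0.05% final); vehicle controls contained ethanol. Tubes incubated slanted at 37°C; cell concentration counted daily by hemocytometer through day 3.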

Hartmannella vermiformis [2] = assay: Antimicrobial activity against Hartmannella vermiformis assessed as growth inhibition at 5 ug/ml after 3 days by hemocytometer; format: functional; conditions: Vermamoeba vermiformis; procedure, shortened: as §1
Willaertia magna [3] = assay: Antimicrobial activity against Willaertia magna c2c Maky ATCC PTA-7824 assessed as growth inhibition at 2 ug/ml after 3 days by hemocytometer; format: functional; procedure, shortened: as §1
Hartmannella vermiformis [4] = assay: Antimicrobial activity against Hartmannella vermiformis assessed as growth inhibition at 10 ug/ml upto 3 days by hemocytometer; format: functional; conditions: Vermamoeba vermiformis; procedure, shortened: as §1
Acanthamoeba castellanii [5] = assay: Antimicrobial activity against Acanthamoeba castellanii assessed as decrease in viable cell concentration at 20 ug/ml after 3 days by hemocytometer; format: functional, organism-based; procedure, shortened: as §1
Willaertia magna [6] = assay: Antimicrobial activity against Willaertia magna c2c Maky ATCC PTA-7824 after 3 days by hemocytometer; format: functional; conditions: c2c Maky ATCC PTA-7824, 72 h; procedure, shortened: as §1
Hartmannella vermiformis [7] = assay: Antimicrobial activity against Hartmannella vermiformis assessed as decrease in viable cell concentration at 20 ug/ml after 3 days by hemocytometer; format: functional; conditions: Vermamoeba vermiformis; procedure, shortened: as §1
Willaertia magna [8] = assay: Antimicrobial activity against Willaertia magna c2c Maky ATCC PTA-7824 assessed as growth inhibition at 10 ug/ml upto 3 days by hemocytometer; format: functional; procedure, shortened: as §1
Acanthamoeba castellanii [9] = assay: Antimicrobial activity against Acanthamoeba castellanii assessed as growth inhibition at 10 ug/ml after 3 days by hemocytometer relative to control; format: functional; conditions: 72 h; procedure, shortened: as §1
Hartmannella vermiformis [10] = assay: Antimicrobial activity against Hartmannella vermiformis assessed as growth inhibition at 10 ug/ml after 3 days by hemocytometer relative to control; format: functional; conditions: Vermamoeba vermiformis, 72 h, read-out: INH; procedure, shortened: as §1
Acanthamoeba castellanii [11] = assay: Antimicrobial activity against Acanthamoeba castellanii assessed as growth inhibition at 2 ug/ml after 3 days by hemocytometer; format: functional, organism-based; procedure, shortened: as §1
Hartmannella vermiformis [12] = assay: Antimicrobial activity against Hartmannella vermiformis after 3 days by hemocytometer; format: functional; conditions: Vermamoeba vermiformis, 72 h; procedure, shortened: as §1
Willaertia magna [13] = assay: Antimicrobial activity against Willaertia magna c2c Maky ATCC PTA-7824 assessed as growth inhibition at 5 ug/ml after 3 days by hemocytometer; format: functional; procedure, shortened: as §1
Willaertia magna [14] = assay: Antimicrobial activity against Willaertia magna c2c Maky ATCC PTA-7824 assessed as decrease in viable cell concentration at 20 ug/ml after 3 days by hemocytometer; format: functional; procedure, shortened: as §1
Acanthamoeba castellanii [15] = assay: Antimicrobial activity against Acanthamoeba castellanii assessed as growth inhibition at 5 ug/ml after 3 days by hemocytometer; format: functional, organism-based; procedure, shortened: as §1
Acanthamoeba castellanii [16] = assay: Antimicrobial activity against Acanthamoeba castellanii after 3 days by hemocytometer; format: functional, organism-based; conditions: 72 h; procedure, shortened: as §1
Acanthamoeba castellanii [17] = assay: Antimicrobial activity against Acanthamoeba castellanii assessed as growth inhibition at 10 ug/ml upto 3 days by hemocytometer; format: functional, organism-based; procedure, shortened: as §1
Hartmannella vermiformis [18] = assay: Antimicrobial activity against Hartmannella vermiformis assessed as growth inhibition at 2 ug/ml after 3 days by hemocytometer; format: functional; conditions: Vermamoeba vermiformis; procedure, shortened: as §1

CCCCC/C=C\C/C=C\C/C=C\C/C=C\CCCC(=O)NCCO [ANANDAMIDE]
inhibition at 10 µg/mL (Willaertia magna [1]): 58% | inhibition (Hartmannella vermiformis [2]): Active | inhibition (Willaertia magna [3]): Active | inhibition (Hartmannella vermiformis [4]): Active | inhibition (Acanthamoeba castellanii [5]): Active | IC50 (Willaertia magna [6]): 20 µM | inhibition (Hartmannella vermiformis [7]): Active | inhibition (Willaertia magna [8]): Active | inhibition at 10 µg/mL (Acanthamoeba castellanii [9]): 68% | inhibition at 10 µg/mL (Hartmannella vermiformis [10]): 96% | inhibition (Acanthamoeba castellanii [11]): Active | IC50 (Hartmannella vermiformis [12]): 14 µM | inhibition (Willaertia magna [13]): Active | inhibition (Willaertia magna [14]): Active | inhibition (Acanthamoeba castellanii [15]): Active | IC50 (Acanthamoeba castellanii [16]): 17 µM | inhibition (Acanthamoeba castellanii [17]): Active | inhibition (Hartmannella vermiformis [18]): Active
